In the M2OR odorant receptor database:

Key:
Conditions in all cases: stereoisomer not certain
OR10H4 (Homo sapiens) = molecular target: T1, OR10H4 (Homo sapiens) (UniProt Q8NGA5)
T1 sequence (whole entry): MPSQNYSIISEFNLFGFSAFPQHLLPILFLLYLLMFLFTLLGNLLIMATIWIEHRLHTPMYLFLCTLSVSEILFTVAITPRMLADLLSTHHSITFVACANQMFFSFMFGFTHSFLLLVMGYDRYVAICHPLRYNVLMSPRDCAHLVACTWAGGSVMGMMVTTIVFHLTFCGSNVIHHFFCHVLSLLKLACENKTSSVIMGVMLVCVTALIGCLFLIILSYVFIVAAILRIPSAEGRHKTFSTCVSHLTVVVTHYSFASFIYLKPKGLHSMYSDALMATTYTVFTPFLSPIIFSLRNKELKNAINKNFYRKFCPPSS
Summary of the method: (§1)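 Each receptor–molecule pair is labelled responsive or non-responsive (inactive) according to whether the original authors judged the measured signal statistically different from baseline. The data were taken from the main text and supplementary material of published papers and checked for typos and inconsistencies. Assay methods differed by source, with transient luciferase assays in mammalian cell lines being common.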

OR10H5 (Homo sapiens) = molecular target: T2, OR10H5 (Homo sapiens) (UniProt Q8NGA6)
T2 sequence (whole entry): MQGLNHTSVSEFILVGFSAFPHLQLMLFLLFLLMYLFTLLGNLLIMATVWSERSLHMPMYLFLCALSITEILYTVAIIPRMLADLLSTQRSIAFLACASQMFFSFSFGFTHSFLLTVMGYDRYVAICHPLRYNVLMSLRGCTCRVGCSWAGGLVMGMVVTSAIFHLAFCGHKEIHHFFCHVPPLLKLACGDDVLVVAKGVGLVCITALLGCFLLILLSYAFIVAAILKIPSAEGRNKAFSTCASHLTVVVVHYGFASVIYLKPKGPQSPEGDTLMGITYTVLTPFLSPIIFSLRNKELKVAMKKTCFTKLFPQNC
Summary of the method: as §1

OR10J1 (Homo sapiens) = molecular target: T3, OR10J1 (Homo sapiens) (UniProt P30954)
T3 sequence (whole entry): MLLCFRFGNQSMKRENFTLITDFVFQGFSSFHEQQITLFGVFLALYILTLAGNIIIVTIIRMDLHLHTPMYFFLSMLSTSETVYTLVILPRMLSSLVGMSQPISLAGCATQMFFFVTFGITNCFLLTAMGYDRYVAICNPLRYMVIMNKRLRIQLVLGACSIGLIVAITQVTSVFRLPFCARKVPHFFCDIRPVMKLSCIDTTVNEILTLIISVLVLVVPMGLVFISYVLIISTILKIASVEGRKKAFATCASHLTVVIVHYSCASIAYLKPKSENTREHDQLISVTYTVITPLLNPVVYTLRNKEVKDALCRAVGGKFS
Summary of the method: as §1

OR10J3 (Homo sapiens) = molecular target: T4, OR10J3 (Homo sapiens) (UniProt Q5JRS4)
T4 sequence (whole entry): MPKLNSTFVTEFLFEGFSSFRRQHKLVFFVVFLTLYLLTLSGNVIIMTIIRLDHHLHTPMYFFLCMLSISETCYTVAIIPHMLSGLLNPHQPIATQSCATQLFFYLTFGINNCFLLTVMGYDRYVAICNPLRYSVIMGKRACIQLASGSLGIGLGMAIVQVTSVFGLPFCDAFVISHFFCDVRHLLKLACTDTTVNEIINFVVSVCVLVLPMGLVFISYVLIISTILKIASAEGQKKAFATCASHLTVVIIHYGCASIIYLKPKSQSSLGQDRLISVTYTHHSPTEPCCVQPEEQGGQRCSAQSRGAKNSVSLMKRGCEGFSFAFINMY
Summary of the method: as §1

OR10J5 (Homo sapiens) = molecular target: T5, OR10J5 (Homo sapiens) (UniProt Q8NHC4)
T5 sequence (whole entry): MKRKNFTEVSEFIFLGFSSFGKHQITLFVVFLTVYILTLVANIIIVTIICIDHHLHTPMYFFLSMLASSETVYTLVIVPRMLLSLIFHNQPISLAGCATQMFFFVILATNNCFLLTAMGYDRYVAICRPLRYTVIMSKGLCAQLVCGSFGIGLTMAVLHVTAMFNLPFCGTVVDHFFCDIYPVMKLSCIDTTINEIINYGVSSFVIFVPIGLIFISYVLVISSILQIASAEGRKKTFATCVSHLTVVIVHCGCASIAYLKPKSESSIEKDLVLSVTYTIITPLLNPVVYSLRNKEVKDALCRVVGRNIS
Summary of the method: as §1

OR10K1 (Homo sapiens) = molecular target: T6, OR10K1 (Homo sapiens) (UniProt Q8NGX5)
T6 sequence (whole entry): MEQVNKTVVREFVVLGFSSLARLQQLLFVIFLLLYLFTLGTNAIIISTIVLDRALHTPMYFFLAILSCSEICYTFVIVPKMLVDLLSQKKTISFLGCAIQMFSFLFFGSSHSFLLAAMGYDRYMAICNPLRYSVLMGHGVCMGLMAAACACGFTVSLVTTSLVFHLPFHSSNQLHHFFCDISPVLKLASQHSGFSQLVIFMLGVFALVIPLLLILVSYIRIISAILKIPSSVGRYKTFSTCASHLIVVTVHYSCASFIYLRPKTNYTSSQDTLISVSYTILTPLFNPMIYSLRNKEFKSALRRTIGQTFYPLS
Summary of the method: as §1

OR10P1 (Homo sapiens) = molecular target: T7, OR10P1 (Homo sapiens) (UniProt Q8NGE3)
T7 sequence (whole entry): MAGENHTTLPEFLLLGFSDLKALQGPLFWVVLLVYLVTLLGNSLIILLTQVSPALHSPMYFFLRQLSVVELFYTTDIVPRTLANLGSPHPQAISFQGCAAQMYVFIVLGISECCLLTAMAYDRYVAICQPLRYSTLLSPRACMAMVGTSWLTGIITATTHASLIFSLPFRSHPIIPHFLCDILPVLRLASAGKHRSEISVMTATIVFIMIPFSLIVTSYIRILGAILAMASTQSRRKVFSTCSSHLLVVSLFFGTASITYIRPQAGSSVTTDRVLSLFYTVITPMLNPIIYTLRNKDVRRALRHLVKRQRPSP
Summary of the method: as §1

OR10Q1 (Homo sapiens) = molecular target: T8, OR10Q1 (Homo sapiens) (UniProt Q8NGQ4)
T8 sequence (whole entry): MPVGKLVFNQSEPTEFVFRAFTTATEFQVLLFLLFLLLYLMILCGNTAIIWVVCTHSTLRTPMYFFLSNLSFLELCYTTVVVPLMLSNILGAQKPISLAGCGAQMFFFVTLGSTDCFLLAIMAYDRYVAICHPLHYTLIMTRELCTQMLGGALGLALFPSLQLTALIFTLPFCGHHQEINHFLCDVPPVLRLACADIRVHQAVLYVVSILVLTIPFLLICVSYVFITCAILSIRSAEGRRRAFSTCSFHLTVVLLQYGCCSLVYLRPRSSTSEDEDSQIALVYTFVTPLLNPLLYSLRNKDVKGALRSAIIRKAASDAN
Summary of the method: as §1

OR10R2 (Homo sapiens) = molecular target: T9, OR10R2 (Homo sapiens) (UniProt Q8NGX6)
T9 sequence (whole entry): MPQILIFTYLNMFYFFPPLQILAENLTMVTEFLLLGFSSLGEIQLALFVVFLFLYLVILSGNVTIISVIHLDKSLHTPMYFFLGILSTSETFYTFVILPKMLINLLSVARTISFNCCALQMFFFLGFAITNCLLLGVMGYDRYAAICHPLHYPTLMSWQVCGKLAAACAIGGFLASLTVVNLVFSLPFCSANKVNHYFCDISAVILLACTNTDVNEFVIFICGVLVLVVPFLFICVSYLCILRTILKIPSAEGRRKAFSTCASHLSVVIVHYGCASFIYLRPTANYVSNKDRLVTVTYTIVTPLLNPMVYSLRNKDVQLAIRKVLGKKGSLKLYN
Summary of the method: as §1

OR10S1 (Homo sapiens) = molecular target: T10, OR10S1 (Homo sapiens) (UniProt Q8NGN2)
T10 sequence (whole entry): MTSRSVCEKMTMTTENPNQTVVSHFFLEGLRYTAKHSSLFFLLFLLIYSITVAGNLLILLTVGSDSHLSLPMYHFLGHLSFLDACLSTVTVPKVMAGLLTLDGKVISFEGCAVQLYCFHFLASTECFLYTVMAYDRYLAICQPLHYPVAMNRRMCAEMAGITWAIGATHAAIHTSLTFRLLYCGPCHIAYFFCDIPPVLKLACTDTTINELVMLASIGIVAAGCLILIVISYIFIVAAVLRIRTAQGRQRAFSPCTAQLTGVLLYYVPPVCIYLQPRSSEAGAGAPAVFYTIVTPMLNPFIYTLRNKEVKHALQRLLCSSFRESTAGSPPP
Summary of the method: as §1

OR10T2 (Homo sapiens) = molecular target: T11, OR10T2 (Homo sapiens) (UniProt Q8NGX3)
T11 sequence (whole entry): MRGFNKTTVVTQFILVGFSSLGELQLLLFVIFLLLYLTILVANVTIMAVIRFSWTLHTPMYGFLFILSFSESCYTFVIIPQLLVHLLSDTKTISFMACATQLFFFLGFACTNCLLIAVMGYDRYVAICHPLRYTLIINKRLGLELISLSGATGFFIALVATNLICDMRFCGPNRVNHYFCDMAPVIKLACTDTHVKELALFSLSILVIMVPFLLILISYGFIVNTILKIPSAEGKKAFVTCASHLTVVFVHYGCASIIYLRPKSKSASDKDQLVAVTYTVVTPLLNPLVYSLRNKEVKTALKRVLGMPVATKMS
Summary of the method: as §1

OR10V1 (Homo sapiens) = molecular target: T12, OR10V1 (Homo sapiens) (UniProt Q8NGI7)
T12 sequence (whole entry): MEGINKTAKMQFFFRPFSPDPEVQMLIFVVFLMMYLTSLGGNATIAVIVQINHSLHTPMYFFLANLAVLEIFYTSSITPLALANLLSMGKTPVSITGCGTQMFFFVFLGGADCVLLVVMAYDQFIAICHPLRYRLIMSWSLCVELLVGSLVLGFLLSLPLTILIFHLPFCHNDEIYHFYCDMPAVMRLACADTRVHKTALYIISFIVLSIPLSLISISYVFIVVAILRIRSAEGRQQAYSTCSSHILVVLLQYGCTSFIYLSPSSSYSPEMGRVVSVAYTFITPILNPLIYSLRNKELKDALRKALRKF
Summary of the method: as §1

OR10W1 (Homo sapiens) = molecular target: T13, OR10W1 (Homo sapiens) (UniProt Q8NGF6)
T13 sequence (whole entry): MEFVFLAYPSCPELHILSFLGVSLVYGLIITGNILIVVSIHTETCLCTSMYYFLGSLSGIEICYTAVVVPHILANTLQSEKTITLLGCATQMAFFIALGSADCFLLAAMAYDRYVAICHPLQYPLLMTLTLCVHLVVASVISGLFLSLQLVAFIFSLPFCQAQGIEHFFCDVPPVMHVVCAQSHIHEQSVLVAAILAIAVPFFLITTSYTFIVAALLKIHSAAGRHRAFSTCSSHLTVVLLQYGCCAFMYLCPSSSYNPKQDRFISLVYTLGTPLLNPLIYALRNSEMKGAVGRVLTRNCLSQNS
Summary of the method: as §1

OR10X1 (Homo sapiens) = molecular target: T14, OR10X1 (Homo sapiens) (UniProt Q8NGY0)
T14 sequence (whole entry): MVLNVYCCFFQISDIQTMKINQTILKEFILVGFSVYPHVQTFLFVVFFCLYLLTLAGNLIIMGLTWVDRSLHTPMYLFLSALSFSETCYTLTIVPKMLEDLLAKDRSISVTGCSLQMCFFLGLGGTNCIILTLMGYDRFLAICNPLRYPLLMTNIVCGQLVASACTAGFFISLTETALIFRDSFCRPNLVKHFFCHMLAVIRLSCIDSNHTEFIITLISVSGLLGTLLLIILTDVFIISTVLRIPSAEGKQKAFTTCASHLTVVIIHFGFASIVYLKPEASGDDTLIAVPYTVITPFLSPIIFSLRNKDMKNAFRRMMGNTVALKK
Summary of the method: as §1

OR10Z1 (Homo sapiens) = molecular target: T15, OR10Z1 (Homo sapiens) (UniProt Q8NGY1)
T15 sequence (whole entry): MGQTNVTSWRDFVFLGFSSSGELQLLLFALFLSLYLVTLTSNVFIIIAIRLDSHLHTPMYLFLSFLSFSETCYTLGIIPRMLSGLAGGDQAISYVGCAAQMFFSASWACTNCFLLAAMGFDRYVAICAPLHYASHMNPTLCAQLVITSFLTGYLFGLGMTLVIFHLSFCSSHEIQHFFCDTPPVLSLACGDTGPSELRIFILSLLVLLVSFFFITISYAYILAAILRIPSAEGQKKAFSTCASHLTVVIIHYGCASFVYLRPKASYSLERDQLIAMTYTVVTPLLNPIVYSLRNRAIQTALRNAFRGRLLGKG
Summary of the method: as §1

OR11A1 (Homo sapiens) = molecular target: T16, OR11A1 (Homo sapiens) (UniProt Q9GZK7)
T16 sequence (whole entry): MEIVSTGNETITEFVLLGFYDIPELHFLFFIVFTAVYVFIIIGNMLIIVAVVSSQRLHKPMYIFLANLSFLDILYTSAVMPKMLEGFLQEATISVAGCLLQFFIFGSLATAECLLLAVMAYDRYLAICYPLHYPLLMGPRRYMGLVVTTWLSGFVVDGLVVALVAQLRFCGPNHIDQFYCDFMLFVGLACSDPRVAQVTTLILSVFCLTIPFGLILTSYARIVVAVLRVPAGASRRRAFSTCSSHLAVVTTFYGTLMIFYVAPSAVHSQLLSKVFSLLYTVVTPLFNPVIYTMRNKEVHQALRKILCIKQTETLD
Summary of the method: as §1

OR11G2 (Homo sapiens) = molecular target: T17, OR11G2 (Homo sapiens) (UniProt Q8NGC1)
T17 sequence (whole entry): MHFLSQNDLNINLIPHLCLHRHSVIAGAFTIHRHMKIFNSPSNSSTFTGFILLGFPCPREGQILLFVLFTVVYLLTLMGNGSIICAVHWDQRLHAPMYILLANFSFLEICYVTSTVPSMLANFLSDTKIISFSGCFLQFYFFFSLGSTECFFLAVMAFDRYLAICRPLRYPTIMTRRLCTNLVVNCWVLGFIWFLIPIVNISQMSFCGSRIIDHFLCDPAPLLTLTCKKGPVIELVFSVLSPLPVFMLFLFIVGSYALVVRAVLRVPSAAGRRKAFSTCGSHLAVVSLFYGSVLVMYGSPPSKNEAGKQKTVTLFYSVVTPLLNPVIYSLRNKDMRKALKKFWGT
Summary of the method: as §1

OR11H1 (Homo sapiens) = molecular target: T18, OR11H1 (Homo sapiens) (UniProt Q8NG94)
T18 sequence (whole entry): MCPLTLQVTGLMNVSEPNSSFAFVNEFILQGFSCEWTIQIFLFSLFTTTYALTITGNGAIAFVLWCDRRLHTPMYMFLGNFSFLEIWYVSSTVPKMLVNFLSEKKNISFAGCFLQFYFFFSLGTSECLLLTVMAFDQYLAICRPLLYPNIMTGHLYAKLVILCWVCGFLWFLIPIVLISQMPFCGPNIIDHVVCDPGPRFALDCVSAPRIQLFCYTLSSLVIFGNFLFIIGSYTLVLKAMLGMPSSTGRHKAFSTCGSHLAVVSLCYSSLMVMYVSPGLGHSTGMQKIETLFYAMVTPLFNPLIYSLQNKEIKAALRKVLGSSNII
Summary of the method: as §1

Measured: odorant receptor agonist call;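 further: active if original authors judged signal statistically different from baseline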

CC1=C(O)C(=O)C(C)O1 (configuration not stated)
inactive: all assays above

Cc1cnc(C)c(C)n1
inactive: all assays above

CC12CCC(CC1=O)C2(C)C (configuration not stated)
inactive: OR10J5 (Homo sapiens)
